# An excerpt weighted towards active compounds, which were near 2.1% of everything screened.
# TRPML3 agonist: activates the human TRPML3 channel. Q8TDD5. HEK293 TRPML3-YFP, Fluo-8 calcium fluorescence; 100% = the carbachol control signal. activation, % at 3 µM. 220,000 compounds, 0.29% hits. AID 1448;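 active = activation above its plate's cutoff, the mean activation of the plate's test wells plus 3 SD, cut at about 12% in these data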;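 also: 0% = DMSO only wells and 100% = carbachol wells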
# Target sequence (Q8TDD5 whole entry, looked up): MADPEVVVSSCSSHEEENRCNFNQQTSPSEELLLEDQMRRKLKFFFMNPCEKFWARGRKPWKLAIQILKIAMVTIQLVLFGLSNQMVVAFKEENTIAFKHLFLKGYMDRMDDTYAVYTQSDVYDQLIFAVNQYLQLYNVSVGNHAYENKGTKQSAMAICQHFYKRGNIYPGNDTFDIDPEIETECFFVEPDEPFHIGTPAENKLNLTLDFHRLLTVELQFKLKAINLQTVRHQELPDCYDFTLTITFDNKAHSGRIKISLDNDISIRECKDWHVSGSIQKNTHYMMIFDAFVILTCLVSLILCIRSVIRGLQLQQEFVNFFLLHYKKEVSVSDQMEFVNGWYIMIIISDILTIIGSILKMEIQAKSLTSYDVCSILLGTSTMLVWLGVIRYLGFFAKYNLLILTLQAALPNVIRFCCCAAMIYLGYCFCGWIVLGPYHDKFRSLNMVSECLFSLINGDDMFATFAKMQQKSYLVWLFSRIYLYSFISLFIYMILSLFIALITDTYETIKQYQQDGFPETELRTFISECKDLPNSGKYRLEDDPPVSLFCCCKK
#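 Test system: HEK293 cells stably carrying human TRPML3-YFP; Doses: single dose, 3 µM final nominal compound, 0.3% DMSO final; Schedule: dye loading 1 h 37 °C then 30 min ambient, 125 s read; Technique: Fluo-8 calcium fluorescence; Benchmarks: high control carbachol 87 µM, low control DMSO.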
# CRFR2-BP ag: CRF-BP/CRF-R2 complex agonism; HEK293 CRF-R2/CRF-BP, calcium dye fluorescence (FLIPR); percent of saturating CRF peptide response; activation, % at 13.2 µM; 350,000 compounds, 0.46% hits;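 active = activation of at least 50%, plus an integration ratio under a set limit after plate pattern correction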;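 also: plate controls were neutral control wells without compound for no effect and CRF at EC100 for full effect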
# TRPN1 ag: agonists of zebrafish TRPN1 channel. HEK293 zebrafish TRPN1-YFP, Fluo-8 calcium fluorescence; 100% = response to 87 µM carbachol. activation, % at 3 µM. 220,000 compounds, 0.18% hits. AID 1424;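 active = activation above its plate's cutoff, the mean activation of test wells on that plate plus 3 SD, cut at about 19% in these data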;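 also: 0% = DMSO alone and 100% = 87 µM carbachol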
#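 Assay system: Zebrafish TRPN1-YFP in HEK293 cells | Incubation: Dye loading 1 h at 37 °C, then 30 min room temperature | Measured by: Kinetic Fluo-8 fluorescence, ex 470-495, em 515-575 nm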
# IMP-1 inhibitor: blocks Pseudomonas aeruginosa IMP-1 metallo-beta-lactamase; purified IMP-1, nitrocefin hydrolysis, epi-absorbance fluorescence; inhibition, % at 5.6 µM; 290,000 compounds, 0.45% hits;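 active = inhibition above the mean plus 3 SD of all compounds in the same screening run, cut at about 4.5% in these data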;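 also: 0% = IMP-1 with DMSO and 100% = DMSO wells lacking enzyme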
#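 assay system = purified recombinant IMP-1 metallo-beta-lactamase enzyme | schedule = 15 min preincubation plus 25 min reaction at 25 °C | signal = Epi-absorbance fluorescence, 480 nm excitation, 530 nm emission | read-out basis = percent inhibition from optical density relative to buffer-blank wells | controls = IMP-1 with DMSO as 0%, enzyme-free DMSO as 100%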
# VIM-2 inh: blocks Pseudomonas aeruginosa VIM-2 metallo-beta-lactamase | purified VIM-2, nitrocefin hydrolysis, epi-absorbance fluorescence | inhibition, % at 5.6 µM | 290,000 compounds, 0.89% hits;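 active = inhibition above the mean of all tested compounds plus 3 SD, cutoff set per screening run, cut at about 7.5% in these data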;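 also: red hydrolysis product quenches plate fluorescence so inhibitors raise well fluorescence; 0% = enzyme with DMSO and 100% = DMSO without enzyme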
# CRFBP-R2 block: antagonists of CRF-binding protein/CRF-R2 receptor complex; HEK293 CRF-R2/CRF-BP, CRF-induced calcium fluorescence; inhibition, % at 11.8 µM; 350,000 compounds, 0.59% hits; AID 588475;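 active = inhibition of the ligand-induced calcium signal above about 50% at the single tested concentration, limit read from the data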
# * = called active by the depositor; x = no result given.
SMILES,TRPML3 agonist,CRFR2-BP ag,TRPN1 ag,IMP-1 inhibitor,VIM-2 inh,CRFBP-R2 block
Cc1c(CC(=O)O)c(=O)oc2c(C)c(OCc3ccccc3)ccc12,x,-2,x,-1,0,5
COc1ccc(Cl)cc1NC(=O)Cn1nnc(C(=O)NCc2ccc3c(c2)OCO3)c1N,x,10,x,18*,-1,-1
Cc1cccn2c(=O)c3cc(C(=O)N4CC(C)CC(C)C4)sc3nc12 (centres undefined),x,1,x,-2,12*,-6
CC(C(=O)O)N1C(=O)/C(=C/C=C/c2ccco2)SC1=S (centres undefined),0,6,1,5.8*,-2,-7
COc1cccc(C(=O)NC2CC(C)(C)NC(C)(C)C2)c1OC,x,-1,x,16*,-2,-1
CC(=O)N(Cc1ccco1)c1nc(C(=O)Nc2ccc(Cl)cc2)c(C)s1,0,3,-1,-2,-3,65*
CN(CC1CCCO1)S(=O)(=O)c1ccc(C(=O)Nc2ccccc2F)cc1 (centres undefined),x,0,x,-2,-2,3
Cc1cccc(-n2c(-c3ccco3)n[nH]c2=S)c1,0,-2,-1,-1,19*,-1
CC(=O)Nc1cccc(C(=O)/C=C/c2ccc(N(C)C)cc2)c1,20*,196*,44*,0,1,-219
Cc1ccnc(N2CCN(c3cc(C)c(C#N)c4nc5ccccc5n34)CC2)c1,1,-1,0,-3,-1,-4
Cc1cc(C)cc(OCCNC(=O)CCc2ccccc2)c1,x,-1,x,-3,-2,24
COCCCC1CCN(C(=O)c2cc(COc3cc(C)ccc3C)on2)CC1,x,0,x,0,-1,1
CCc1ccc(NC(=O)COC(=O)c2nc3nc(C)cc(C)n3n2)cc1,x,-5,x,x,x,19
Cc1cccc(C(=O)NC(=S)NNC(=O)COc2ccc(Cl)cc2)c1,1,59*,1,-4,-5,-101
CCC(CC)NC(=O)CC(c1ccccc1)c1ccccc1,-2,-11,-2,0,-2,71*
N/C(CC(=O)NC1CCCCC1)=N\OCC(=O)Nc1ccc(Cl)c(Cl)c1,1,0,4,-2,-2,0
COCCC(=O)N1CCC(Oc2ccc(C(=O)N3C[C@@H]4CCC[C@H]3C4)cc2)CC1,x,3,x,5.1*,0,-29
CCCn1nc(C(=O)Nc2cc(OCC)c(N3CCOCC3)cc2OCC)c2ccccc2c1=O,x,-1,x,x,x,-9
CCOC(=O)c1cnc2c(cnn2C)c1Cl,1,0,1,-3,-3,2
CCCN1Cc2cccc(C(=O)Nc3ccc(OC)c(OC)c3)c2C1=O,x,-2,x,x,x,25
CC(C)(C)C(=O)COC(=O)C1=NN(c2ccccc2)C(=O)CC1,x,0,x,-2,-2,3
CNc1nc(OC)nc(N(C#N)CN2C(=O)c3ccccc3S2(=O)=O)n1,1,-4,1,9.4*,6,14
CCCn1c(=O)c2ccccc2n2c(SCCNCCO)nnc12,x,0,x,-3,11*,-5
CN(C)/C=C1\SC(=S)N(N2C(=O)C3C4C=CC(C4)C3C2=O)C1=O (centres undefined),1,1,-2,-3,12*,-4
COc1ccc(-n2c(C(C)n3nc(C)c([N+](=O)[O-])c3C)n[nH]c2=S)cc1 (centres undefined),1,0,0,-4,0,12
SMILES,TRPML3 agonist,CRFR2-BP ag,TRPN1 ag,IMP-1 inhibitor,VIM-2 inh,CRFBP-R2 block
Cc1cccn2c(=O)c3cc(S(=O)(=O)c4ccccc4)c(=N)n(Cc4ccco4)c3nc12,1,1,1,-1,0,7
COCCn1c(SCC(=O)N2CCCCC2)nc2c(c1=O)SCC2,x,-1,x,-1,-1,8
O=C(Cn1cc(C(F)(F)F)ccc1=O)Nc1ccc2c(c1)OCO2,x,-1,x,x,x,0
c1ccc(-c2csc(NC3CCCCC3)n2)cc1,x,0,x,0,-2,-17
O=C(NCc1cccc(C(F)(F)F)c1)c1cccc2c1C(=O)c1ccc(N3CCC(Cc4ccccc4)CC3)cc1S2(=O)=O,x,67*,x,x,x,-49
Cn1c(=O)c2sccc2n2c(CCCC(=O)NC3CCN(Cc4ccccc4)CC3)nnc12,x,-1,x,0,10*,-3
O=C(COc1ccc2c3c(c(=O)oc2c1)CCCC3)NCc1ccccn1,x,-2,x,-2,7.8*,-6
Cc1cc2occ(CC(=O)Nc3nnc(C4CC4)s3)c2cc1C,-1,0,0,20*,-2,-9
